In ChEMBL document CHEMBL2434863, “Synthesis and in vitro/in vivo antibacterial activity of oxazolidinones having thiocarbamate at C-5 on the A-ring and an amide- or urea-substituted [1,2,5]triazepane or [1,2,5]oxadiazepane as the C-ring” (Eur J Med Chem, 2013):

Assays:
Format in all cases: functional
[1] = system: Staphylococcus aureus; experiment: Antibacterial activity against linezolid-resistant Staphylococcus aureus NRS271 assessed as growth inhibition by broth microdilution method
[2] = system: Staphylococcus aureus; experiment: Antibacterial activity against Staphylococcus aureus Smith assessed as growth inhibition by broth microdilution method
[3] = system: Enterococcus faecalis; experiment: Antibacterial activity against Enterococcus faecalis SR1004 clinical isolate assessed as growth inhibition by broth microdilution method
[4] = system: Staphylococcus aureus; experiment: Antibacterial activity against Staphylococcus aureus SR20549 clinical isolate assessed as growth inhibition by broth microdilution method
[5] = system: Moraxella catarrhalis; experiment: Antibacterial activity against Moraxella catarrhalis SR26840 clinical isolate assessed as growth inhibition by broth microdilution method
[6] = system: Haemophilus influenzae; experiment: Antibacterial activity against Haemophilus influenzae SR27914 clinical isolate assessed as growth inhibition by broth microdilution method
[7] = system: Streptococcus pneumoniae; experiment: Antibacterial activity against Streptococcus pneumoniae SR26207 clinical isolate assessed as growth inhibition by broth microdilution method
[8] = system: Enterococcus faecium; experiment: Antibacterial activity against Enterococcus faecium SR7940 clinical isolate assessed as growth inhibition by broth microdilution method
[9] = system: Staphylococcus aureus; experiment: Antibacterial activity against methicillin-resistant Staphylococcus aureus SR3637 infected in JCL/ICR mouse systemic infection model assessed as mortality administered as iv measured over 7 days; conditions: 168 h
Method in brief: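 Lethal systemic infection model in mice; test agents were given intravenously.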

[10] = system: Staphylococcus aureus; experiment: Antibacterial activity against methicillin-resistant Staphylococcus aureus SR3637 assessed as growth inhibition by broth microdilution method

SMILES	MIC [1] [µg/mL]	MIC [2] [µg/mL]	MIC [3] [µg/mL]	MIC [4] [µg/mL]	MIC [5] [µg/mL]	MIC [6] [µg/mL]	MIC [7] [µg/mL]	MIC [8] [µg/mL]	ED50 [9] [mg/kg]	MIC [10] [µg/mL]
NC(=O)N1CCN(c2c(F)cc(N3C[C@H](Cn4ccnn4)OC3=O)cc2F)CCN1	32	1	2	1	4	16	0.5	4	–	–
CC(=O)N1CCN(c2c(F)cc(N3C[C@H](Cn4ccnn4)OC3=O)cc2F)CCN1	16	2	2	1	16	32	1	2	–	–
O=C(C(F)F)N1CCN(c2c(F)cc(N3C[C@H](Cn4ccnn4)OC3=O)cc2F)CCN1	16	1	1	0.5	8	16	0.125	1	–	–
O=C(C(F)F)N1CCN(c2c(F)cc(N3C[C@H](CNc4ccon4)OC3=O)cc2F)CCN1	8	1	0.5	0.5	4	16	0.125	0.5	–	–
CC(=O)NC[C@H]1CN(c2ccc(N3CCn4c(=O)c5cccnc5n4CC3)c(F)c2)C(=O)O1	16	1	2	2	16	32	0.5	2	–	–
CC(=O)NC[C@H]1CN(c2cc(F)c(N3CCn4c(=O)c5cccnc5n4CC3)c(F)c2)C(=O)O1	8	0.5	1	1	4	16	0.25	1	–	–
COC(=S)NC[C@H]1CN(c2ccc(N3CCn4c(=O)c5cccnc5n4CC3)c(F)c2)C(=O)O1	2	0.25	0.5	0.25	2	16	0.125	0.25	3.17	0.25
COC(=S)NC[C@H]1CN(c2cc(F)c(N3CCn4c(=O)c5cccnc5n4CC3)c(F)c2)C(=O)O1	2	0.25	0.5	0.25	1	> 64	0.125	0.25	9.83	0.25
O=C1O[C@@H](Cn2ccnn2)CN1c1ccc(N2CCn3c(=O)c4cccnc4n3CC2)c(F)c1	64	4	4	2	32	32	1	4	–	–
O=C1O[C@@H](Cn2ccnn2)CN1c1cc(F)c(N2CCn3c(=O)c4cccnc4n3CC2)c(F)c1	8	2	1	0.5	8	32	0.5	1	–	–
CC(=O)NC[C@H]1CN(c2cc(F)c(N3CCn4c(=O)c5cc(Cl)cnc5n4CC3)c(F)c2)C(=O)O1	8	1	2	1	4	64	0.25	1	–	–
CC(=O)NC[C@H]1CN(c2cc(F)c(N3CCn4c(=O)c5cc(Br)cnc5n4CC3)c(F)c2)C(=O)O1	8	1	2	1	4	64	0.25	1	–	–
CC(=O)NC[C@H]1CN(c2cc(F)c(N3CCON(C(C)=O)CC3)c(F)c2)C(=O)O1	32	4	2	2	4	32	1	4	–	–
COC(=S)NC[C@H]1CN(c2ccc(N3CCNN(C(C)=O)CC3)c(F)c2)C(=O)O1	8	1	0.5	0.5	4	16	0.063	0.5	2.85	0.5
CC(=O)N1CCN(c2c(F)cc(N3C[C@H](CNC(C)=S)OC3=O)cc2F)CCO1	4	1	0.5	0.25	2	8	0.125	0.5	–	–
COC(=S)NC[C@H]1CN(c2cc(F)c(N3CCNN(C(C)=O)CC3)c(F)c2)C(=O)O1	4	1	1	0.5	2	32	0.125	0.5	–	–
